ChEMBL document CHEMBL4190190, “Furan and Lactam Jadomycin Biosynthetic Congeners Isolated from Streptomyces venezuelae ISP5230 Cultured with Nε-Trifluoroacetyl-l-lysine” (J Nat Prod, 2017)
In brackets after ≈: the same amount, converted by molar mass. Activity calls are given as the source filed them. The rule behind the calls is not given here.

Experiments:
[1] = test system: Enterococcus faecium; assay: Antibacterial activity against vancomycin-resistant Enterococcus faecium EF379 after 22 hrs by CLSI microbroth assay; format: functional; conditions: EF379, 22 h
Outline: (§1)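 Run within a six-organism panel: MRSA, Staphylococcus warneri and vancomycin-resistant E. faecium (Gram-positive), Proteus vulgaris and Pseudomonas aeruginosa (Gram-negative), and the yeast Candida albicans. Read-out was the minimum inhibitory concentration, reported in μg mL−1.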

[2] = test system: Staphylococcus warneri; assay: Antibacterial activity against Staphylococcus warneri ATCC 17917 after 22 hrs by CLSI microbroth assay; format: functional; conditions: ATCC 17917, 22 h
[3] = test system: Proteus vulgaris; assay: Antibacterial activity against Proteus vulgaris ATCC 12454 after 22 hrs by CLSI microbroth assay; format: functional, organism-based
[4] = test system: BJ; assay: Cytotoxicity against human BJ cells after 24 hrs by alamar blue assay; format: cell-based
[5] = test system: Pseudomonas aeruginosa; assay: Antibacterial activity against Pseudomonas aeruginosa ATCC 14210 after 22 hrs by CLSI microbroth assay; format: functional, organism-based
[6] = test system: Staphylococcus aureus; assay: Antibacterial activity against methicillin-resistant Staphylococcus aureus ATCC 33591 after 22 hrs by CLSI microbroth assay; format: functional; conditions: ATCC 33591, 22 h; outline: as §1
[7] = test system: Vero; assay: Cytotoxicity against African green monkey Vero cells after 24 hrs by alamar blue assay; format: cell-based; conditions: chlorocebus sabaeus

Cc1cc(O)c2c(c1)C1OC(=O)[C@H](CCCCNC(=O)C(F)(F)F)N1C1=C2C(=O)c2cccc(O[C@H]3C[C@@H](O)[C@@H](O)[C@H](C)O3)c2C1=O (some centres undefined)
MIC [1]: 13 µg/mL (≈ 19.7 µM)
MIC [2]: 3 µg/mL (≈ 4.54 µM)
Activity [3]: inactive
MIC90 [4]: > 128 µg/mL
Activity [5]: inactive
MIC [6]: 3 µg/mL (≈ 4.54 µM)
MIC90 [7]: > 128 µg/mL

Cc1cc(O)c2c3c(n([C@@H](CCCCNC(=O)C(F)(F)F)C(=O)O)c(=O)c2c1)C(=O)c1c(O[C@H]2C[C@@H](O)[C@@H](O)[C@H](C)O2)cccc1C3=O
MIC [1]: ≥ 100 µg/mL
MIC [2]: ≥ 100 µg/mL
Activity [3]: inactive
MIC90 [4]: > 128 µg/mL
Activity [5]: inactive
MIC [6]: ≥ 100 µg/mL
MIC90 [7]: > 128 µg/mL
